This is an account of results in article PMC2766535 (Journal of separation science, 2009).

Sequence of human serum albumin (HSA) (P02768 25-609): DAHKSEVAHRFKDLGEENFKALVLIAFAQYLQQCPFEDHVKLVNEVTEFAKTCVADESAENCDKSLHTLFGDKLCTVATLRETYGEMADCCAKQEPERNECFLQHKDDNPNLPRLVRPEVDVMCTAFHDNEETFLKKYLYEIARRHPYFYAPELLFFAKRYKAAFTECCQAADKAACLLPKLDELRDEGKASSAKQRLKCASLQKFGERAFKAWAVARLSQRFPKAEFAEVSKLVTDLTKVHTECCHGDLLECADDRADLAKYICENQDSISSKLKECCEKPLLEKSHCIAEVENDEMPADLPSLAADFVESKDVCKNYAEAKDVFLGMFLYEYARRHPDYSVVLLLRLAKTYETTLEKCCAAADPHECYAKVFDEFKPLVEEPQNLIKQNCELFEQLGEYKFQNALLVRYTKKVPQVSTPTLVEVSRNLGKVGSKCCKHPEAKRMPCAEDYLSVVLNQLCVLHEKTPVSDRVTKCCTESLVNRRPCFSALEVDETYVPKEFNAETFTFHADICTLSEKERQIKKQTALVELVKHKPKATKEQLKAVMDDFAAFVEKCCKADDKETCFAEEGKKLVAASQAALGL

This experiment has as its target human serum albumin (HSA) (Homo sapiens, UniProt P02768). Nature of the experiment: frontal analysis, high-performance affinity chromatography on immobilized HSA. It is filed as binding. The method, boiled down:
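Fatty-acid-free HSA immobilized by Schiff base on diol silica (40 (± 2) mg HSA/g silica), packed in a 5 cm × 2.1 mm i.d. column. A column without HSA corrected for non-specific binding. Test compound (0.5 µM to 30 µM) in pH 7.4, 0.067 M potassium phosphate was applied at 0.5 mL/min, 37°C, until plateau. Detection at 260 nm; mean breakthrough times were used.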
In general, Kd refers to a measure of binding affinity in units of concentration. High values mean lower affinity, low ones higher affinity. The molecule `O=C(O)CCCc1c[nH]c2ccccc12` [Indole-3-butyric acid] showed an equilibrium dissociation constant (Kd) of 1.03 µM.
The result for `CC(=O)c1c[nH]c2ccccc12` [3-Acetylindole] reads 12.8 µM.
`O=C(O)CCc1c[nH]c2ccccc12` [Indole-3-propionic acid] had a Kd of 9.09 µM.
The result for `Cc1c[nH]c2ccccc12` [3-Methylindole] reads 18.9 µM; that for `OCc1c[nH]c2ccccc12` [Indole-3-methanol], 8.33 µM.
